# In ChEMBL document CHEMBL3817737, “Structure-Based Identification of Novel Ligands Targeting Multiple Sites within a Chemokine-G-Protein-Coupled-Receptor Interface” (J Med Chem, 2016):
# How the values were obtained:
# [1] = molecular target: T1, Stromal cell-derived factor 1 (Homo sapiens, UniProt P48061); assay: Binding affinity to His6-SUMO fusion tagged wild type human [U-15N]CXCL12 expressed in Escherichia coli assessed as induction of chemical shift perturbations to residues at I4/I6 binding site by 2D 1H-15N HMQC NMR spectroscopy
# Outline: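 [U-15N]-CXCL12 WT was made as a His6SUMO fusion in E. coli (Terrific Broth, 1 mM IPTG) and taken from inclusion bodies by Ni-NTA. Combined CSP = ((5ΔδH)2+(ΔδN)2)0.5. Kd came from single-site quadratic fits of the most-perturbed residues, fitted individually and averaged (±SD).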
# [2] = molecular target: T1, Stromal cell-derived factor 1; assay: Binding affinity to His6-SUMO fusion tagged wild type human [U-15N]CXCL12 expressed in Escherichia coli by 2D 1H-15N HMQC NMR spectroscopy
# [3] = molecular target: Stromal cell-derived factor 1 (Homo sapiens, UniProt P48061, A65C/L36C)
# Chain of Stromal cell-derived factor 1 (Homo sapiens, UniProt P48061, A65C/L36C) (P48061 22-93 L57C/A86C limits assumed): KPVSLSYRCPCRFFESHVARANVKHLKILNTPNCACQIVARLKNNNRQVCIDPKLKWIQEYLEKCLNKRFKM
# T1 sequence (P48061 whole entry, the tested form may be a part): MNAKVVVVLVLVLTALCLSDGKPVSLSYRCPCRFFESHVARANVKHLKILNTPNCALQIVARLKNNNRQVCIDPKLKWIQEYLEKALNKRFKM
Structure (SMILES),Activity [1] [%],Kd [2],Kd [3] [µM],Kd ([2]; read-out: Kd) [µM]
Cc1ccc(NS(=O)(=O)c2ccc(OCC(=O)O)c(C)c2)cc1C,12.5,,,
O=C(O)CC1c2ccccc2CCN1C(=O)Nc1cccc(F)c1 (stereo unspecified),12.5,,,
CC(C)O.CCCOc1ccc(C(Nc2ccc(F)cc2)P(=O)(O)O)cc1 (stereo unspecified),,Dose-dependent effect,74,
C[C@H](NC(=O)CCn1ccc2c(Cl)cccc21)C(=O)O,16.7,,,1700
